# According to ChEMBL document CHEMBL3616442, “Unconventional Knoevenagel-type indoles: Synthesis and cell-based studies for the identification of pro-apoptotic agents” (Eur J Med Chem, 2015):
# Tests used:
# Format in all cases: functional
# CCRF-CEM = experiment: Growth inhibition of human CCRF-CEM cells after 48 hrs by sulforhodamine B assay
# In short: (§1)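 NCI 60-cell-line screen. Compounds tested at five 10-fold dilutions from 10^-4 to 10^-8 M. Cells exposed for the last 48 h of a 72 h incubation, growth estimated by sulforhodamine B protein assay. GI50 is the concentration giving 50% growth inhibition. Values beyond the tested range are expressed as greater or lesser than the extreme concentration.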
# HL-60(TB) = experiment: Growth inhibition of human HL-60(TB) cells after 48 hrs by sulforhodamine B assay; details: HL-60, 48 h
# In short: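 NCI 60-cell-line screen, HL-60(TB) included. Compound given at five 10-fold dilutions from 10^-4 to 10^-8 M. Cells exposed for the last 48 h of a 72 h incubation. Growth or viability estimated by sulforhodamine B protein assay. GI50 is the concentration giving 50% growth inhibition. Values outside the tested range are reported as greater or less than the highest or lowest concentration.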
# K562 = experiment: Growth inhibition of human K562 cells after 48 hrs by sulforhodamine B assay; details: K562, 48 h; in short: as §1
# [1] = Growth inhibition of human MOLT4 cells after 48 hrs by sulforhodamine B assay; details: MOLT-4, 48 h; in short: as §1
# [2] = Growth inhibition of human RPMI8226 cells after 48 hrs by sulforhodamine B assay; details: RPMI-8226, 48 h
# A549 = experiment: Growth inhibition of human A549 cells after 48 hrs by sulforhodamine B assay; details: A549, 48 h; in short: as §1
# HOP-62 = experiment: Growth inhibition of human HOP62 cells after 48 hrs by sulforhodamine B assay; details: HOP-62, 48 h; in short: as §1
# [3] = Growth inhibition of human HOP92 cells after 48 hrs by sulforhodamine B assay; details: HOP-92, 48 h; in short: as §1
# NCI-H226 = experiment: Growth inhibition of human NCI-H226 cells after 48 hrs by sulforhodamine B assay; details: NCI-H226, 48 h; in short: as §1
# NCI-H23 = experiment: Growth inhibition of human NCI-H23 cells after 48 hrs by sulforhodamine B assay; details: NCI-H23, 48 h; in short: as §1
# NCI-H322M = experiment: Growth inhibition of human NCI-H322M cells after 48 hrs by sulforhodamine B assay; in short: as §1
# NCI-H460 = experiment: Growth inhibition of human NCI-H460 cells after 48 hrs by sulforhodamine B assay; details: NCI-H460, 48 h; in short: as §1
# NCI-H522 = experiment: Growth inhibition of human NCI-H522 cells after 48 hrs by sulforhodamine B assay; details: NCI-H522, 48 h; in short: as §1
# [4] = Growth inhibition of human HCC2998 cells after 48 hrs by sulforhodamine B assay; details: HCC 2998, 48 h; in short: as §1
# HCT-15 = experiment: Growth inhibition of human HCT15 cells after 48 hrs by sulforhodamine B assay; details: HCT-15, 48 h; in short: as §1
# HT-29 = experiment: Growth inhibition of human HT-29 cells after 48 hrs by sulforhodamine B assay; details: HT-29, 48 h; in short: as §1
# KM12 = experiment: Growth inhibition of human KM12 cells after 48 hrs by sulforhodamine B assay; details: KM12, 48 h; in short: as §1
# SW-620 = experiment: Growth inhibition of human SW620 cells after 48 hrs by sulforhodamine B assay; details: SW-620, 48 h
# [5] = Growth inhibition of human SF295 cells after 48 hrs by sulforhodamine B assay; details: SF-295, 48 h
# [6] = Growth inhibition of human SF539 cells after 48 hrs by sulforhodamine B assay; details: SF-539, 48 h
# SNB-19 = experiment: Growth inhibition of human SNB19 cells after 48 hrs by sulforhodamine B assay; details: SNB-19, 48 h
# SNB-75 = experiment: Growth inhibition of human SNB75 cells after 48 hrs by sulforhodamine B assay; details: SNB-75, 48 h
# U-251 = experiment: Growth inhibition of human U251 cells after 48 hrs by sulforhodamine B assay; details: U-251, 48 h
# Malme-3M = experiment: Growth inhibition of human MALME-3M cells after 48 hrs by sulforhodamine B assay; in short: as §1
# MDA-MB-435 = experiment: Growth inhibition of human MDA-MB-435 cells after 48 hrs by sulforhodamine B assay; details: MDA-MB-435, 48 h; in short: as §1
# SK-MEL-2 = experiment: Growth inhibition of human SK-MEL-2 cells after 48 hrs by sulforhodamine B assay; details: SK-MEL-2, 48 h
# SK-MEL-5 = experiment: Growth inhibition of human SK-MEL-5 cells after 48 hrs by sulforhodamine B assay; details: SK-MEL-5, 48 h
# UACC-257 = experiment: Growth inhibition of human UACC257 cells after 48 hrs by sulforhodamine B assay; details: UACC-257, 48 h
# UACC-62 = experiment: Growth inhibition of human UACC62 cells after 48 hrs by sulforhodamine B assay; details: UACC-62, 48 h
# OVCAR-3 = experiment: Growth inhibition of human OVCAR3 cells after 48 hrs by sulforhodamine B assay; details: OVCAR-3, 48 h; in short: as §1
# OVCAR-4 = experiment: Growth inhibition of human OVCAR4 cells after 48 hrs by sulforhodamine B assay; details: OVCAR-4, 48 h; in short: as §1
# OVCAR-5 = experiment: Growth inhibition of human OVCAR5 cells after 48 hrs by sulforhodamine B assay; details: OVCAR-5, 48 h
# OVCAR-8 = experiment: Growth inhibition of human OVCAR8 cells after 48 hrs by sulforhodamine B assay; details: OVCAR-8, 48 h
# [7] = Growth inhibition of human NCI-ADR-RES cells after 48 hrs by sulforhodamine B assay; in short: as §1
# 786-0 = experiment: Growth inhibition of human 786-0 cells after 48 hrs by sulforhodamine B assay; details: 786-0, 48 h; in short: as §1
# A498 = experiment: Growth inhibition of human A498 cells after 48 hrs by sulforhodamine B assay; details: A498, 48 h; in short: as §1
# ACHN = experiment: Growth inhibition of human ACHN cells after 48 hrs by sulforhodamine B assay; in short: as §1
# CAKI-1 = experiment: Growth inhibition of human CAKI-1 cells after 48 hrs by sulforhodamine B assay; details: CAKI-1, 48 h; in short: as §1
# [8] = Growth inhibition of human RXF393 cells after 48 hrs by sulforhodamine B assay; details: RXF 393, 48 h
# SN12C = experiment: Growth inhibition of human SN12C cells after 48 hrs by sulforhodamine B assay
# TK-10 = experiment: Growth inhibition of human TK10 cells after 48 hrs by sulforhodamine B assay; details: TK-10, 48 h
# PC-3 = experiment: Growth inhibition of human PC3 cells after 48 hrs by sulforhodamine B assay; details: PC-3, 48 h
# [9] = Growth inhibition of human Hs 578T cells after 48 hrs by sulforhodamine B assay; in short: as §1
# [10] = Growth inhibition of human BT549 cells after 48 hrs by sulforhodamine B assay; details: BT-549, 48 h; in short: as §1
# T47D = experiment: Growth inhibition of human T47D cells after 48 hrs by sulforhodamine B assay
# MDA-MB-468 = experiment: Growth inhibition of human MDA-MB-468 cells after 48 hrs by sulforhodamine B assay; details: MDA-MB-468, 48 h; in short: as §1
smiles,measurement,setting,value
COc1ccc(-c2[nH]c3ccccc3c2/C=C(\C#N)S(=O)(=O)c2ccccc2)cc1,GI50,CCRF-CEM,1.3 µM
same,GI50,HL-60(TB),0.294 µM
same,GI50,K562,0.535 µM
same,GI50,[1],0.871 µM
same,GI50,[2],2.1 µM
same,GI50,A549,0.803 µM
same,GI50,HOP-62,1 µM
same,GI50,[3],2.3 µM
same,GI50,NCI-H226,2.8 µM
same,GI50,NCI-H23,0.932 µM
same,GI50,NCI-H322M,1.5 µM
same,GI50,NCI-H460,0.404 µM
same,GI50,NCI-H522,3 µM
same,GI50,[4],1.2 µM
same,GI50,HCT-15,0.554 µM
same,GI50,HT-29,0.314 µM
same,GI50,KM12,0.374 µM
same,GI50,SW-620,0.506 µM
same,GI50,[5],0.5 µM
same,GI50,[6],0.299 µM
same,GI50,SNB-19,0.863 µM
same,GI50,SNB-75,0.379 µM
same,GI50,U-251,0.473 µM
same,GI50,Malme-3M,1.2 µM
same,GI50,MDA-MB-435,0.203 µM
same,GI50,SK-MEL-2,18.1 µM
same,GI50,SK-MEL-5,0.344 µM
same,GI50,UACC-257,10.7 µM
same,GI50,UACC-62,0.597 µM
same,GI50,OVCAR-3,0.244 µM
same,GI50,OVCAR-4,0.578 µM
same,GI50,OVCAR-5,1.9 µM
same,GI50,OVCAR-8,1.3 µM
same,GI50,[7],0.428 µM
same,GI50,786-0,1.2 µM
same,GI50,A498,1.1 µM
same,GI50,ACHN,1.9 µM
same,GI50,CAKI-1,0.997 µM
same,GI50,[8],1 µM
same,GI50,SN12C,1.5 µM
same,GI50,TK-10,4.8 µM
same,GI50,PC-3,0.557 µM
same,GI50,[9],0.682 µM
same,GI50,[10],1.6 µM
same,GI50,T47D,0.533 µM
same,GI50,MDA-MB-468,< 0.01 µM
CCOC(=O)C(=Cc1c(-c2ccccc2)[nH]c2ccccc12)C(=O)OCC,GI50,CCRF-CEM,2.6 µM
same,GI50,HL-60(TB),4.4 µM
same,GI50,K562,3.6 µM
same,GI50,[1],3.9 µM
same,GI50,[2],0.219 µM
same,GI50,A549,6.4 µM
same,GI50,HOP-62,5.5 µM
same,GI50,[3],8.8 µM
same,GI50,NCI-H226,11.4 µM
same,GI50,NCI-H23,2.9 µM
same,GI50,NCI-H322M,12.7 µM
same,GI50,NCI-H460,3.8 µM
same,GI50,NCI-H522,3.4 µM
same,GI50,[4],10.1 µM
same,GI50,HCT-15,4.1 µM
same,GI50,HT-29,4.6 µM
same,GI50,KM12,3.5 µM
same,GI50,SW-620,5.6 µM
same,GI50,[5],7.6 µM
same,GI50,[6],14.5 µM
same,GI50,SNB-19,23.9 µM
same,GI50,SNB-75,7 µM
same,GI50,U-251,4.9 µM
same,GI50,Malme-3M,8.9 µM
same,GI50,MDA-MB-435,3.4 µM
same,GI50,SK-MEL-2,4.7 µM
same,GI50,SK-MEL-5,3.8 µM
same,GI50,UACC-257,7.5 µM
same,GI50,UACC-62,4.6 µM
same,GI50,OVCAR-3,4.2 µM
same,GI50,OVCAR-4,10.5 µM
same,GI50,OVCAR-5,18.5 µM
same,GI50,OVCAR-8,4.1 µM
same,GI50,[7],2.9 µM
same,GI50,786-0,12.9 µM
same,GI50,A498,16.9 µM
same,GI50,ACHN,4.4 µM
same,GI50,CAKI-1,10.3 µM
same,GI50,[8],3.7 µM
same,GI50,SN12C,5.1 µM
same,GI50,TK-10,13.6 µM
same,GI50,PC-3,3.3 µM
same,GI50,[9],3.8 µM
same,GI50,[10],5.3 µM
same,GI50,T47D,2.7 µM
same,GI50,MDA-MB-468,3.1 µM
N#C/C(=C\c1c(-c2ccccc2)[nH]c2ccccc12)S(=O)(=O)c1ccccc1,GI50,CCRF-CEM,2.6 µM
same,GI50,HL-60(TB),1.8 µM
same,GI50,K562,0.348 µM
same,GI50,[1],2.2 µM
same,GI50,[2],0.714 µM
same,GI50,A549,3.7 µM
same,GI50,HOP-62,9.3 µM
same,GI50,[3],10.3 µM
same,GI50,NCI-H226,4.1 µM
same,GI50,NCI-H23,4.7 µM
same,GI50,NCI-H322M,9.2 µM
same,GI50,NCI-H460,2.7 µM
same,GI50,NCI-H522,4.6 µM
same,GI50,[4],10.9 µM
same,GI50,HCT-15,1.1 µM
same,GI50,HT-29,0.595 µM
same,GI50,KM12,0.652 µM
same,GI50,SW-620,0.57 µM
same,GI50,[5],2.4 µM
same,GI50,[6],2.5 µM
same,GI50,SNB-19,8.3 µM
same,GI50,SNB-75,1.7 µM
same,GI50,U-251,2.6 µM
same,GI50,Malme-3M,8.4 µM
same,GI50,MDA-MB-435,0.288 µM
same,GI50,SK-MEL-2,12.7 µM
same,GI50,SK-MEL-5,1.82 µM
same,GI50,UACC-257,18.2 µM
same,GI50,UACC-62,2.6 µM
same,GI50,OVCAR-3,1.4 µM
same,GI50,OVCAR-4,5.5 µM
same,GI50,OVCAR-5,13.9 µM
same,GI50,OVCAR-8,6 µM
same,GI50,[7],1.1 µM
same,GI50,786-0,9.2 µM
same,GI50,A498,11 µM
same,GI50,ACHN,7 µM
same,GI50,CAKI-1,5.5 µM
same,GI50,[8],3.6 µM
same,GI50,SN12C,5.2 µM
same,GI50,TK-10,5.6 µM
same,GI50,PC-3,3.4 µM
same,GI50,[9],23.6 µM
same,GI50,[10],11.6 µM
same,GI50,T47D,3.8 µM
same,GI50,MDA-MB-468,1.9 µM
